Experimental data published in ChEMBL document CHEMBL4251567 (Eur J Med Chem, 2018).
Each block holds one compound with its values, some of them ahead of it.

Columns and labels:
[1] = target: T1, Histone deacetylase 8 (Homo sapiens) (UniProt Q9BY41); assay: Inhibition of human recombinant full-length C-terminal His-tagged HDAC8 expressed in baculovirus infected Sf9 insect cell assessed as remaining activity at 8 x 10^-7 M preincubated for 15 mins followed by HDAC-Glo substrate addition measured after 30 mins by fluorimetric method rel;ative to control
T1 sequence (whole entry): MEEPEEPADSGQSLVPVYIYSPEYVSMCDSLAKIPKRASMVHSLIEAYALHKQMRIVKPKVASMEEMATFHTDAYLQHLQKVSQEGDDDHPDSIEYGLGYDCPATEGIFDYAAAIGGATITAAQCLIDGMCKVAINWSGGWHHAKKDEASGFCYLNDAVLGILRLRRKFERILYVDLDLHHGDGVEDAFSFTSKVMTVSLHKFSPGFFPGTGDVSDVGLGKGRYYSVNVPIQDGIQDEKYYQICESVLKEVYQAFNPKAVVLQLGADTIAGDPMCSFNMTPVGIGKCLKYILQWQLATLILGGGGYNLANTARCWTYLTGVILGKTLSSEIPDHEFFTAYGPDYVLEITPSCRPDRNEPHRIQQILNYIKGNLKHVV
Method in brief: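 Recombinant HDAC8 (75 ng) preincubated 15 min at RT with inhibitor in DMSO in HDAC-Glo buffer. HDAC-Glo reagent added and luminescence read 30 min later. Background taken from a reaction without enzyme; activity as % of DMSO control.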

[2] = target: T2, Protein deacetylase HDAC6 (Homo sapiens) (UniProt Q9UBN7); assay: Inhibition of HDAC6 in human HeLa-S3 cell lysates assessed as remaining activity at 8 x 10^-7 M preincubated for 15 mins followed by HDAC-Glo substrate addition measured after 30 to 40 mins by […] relative to control
T2 sequence (whole entry): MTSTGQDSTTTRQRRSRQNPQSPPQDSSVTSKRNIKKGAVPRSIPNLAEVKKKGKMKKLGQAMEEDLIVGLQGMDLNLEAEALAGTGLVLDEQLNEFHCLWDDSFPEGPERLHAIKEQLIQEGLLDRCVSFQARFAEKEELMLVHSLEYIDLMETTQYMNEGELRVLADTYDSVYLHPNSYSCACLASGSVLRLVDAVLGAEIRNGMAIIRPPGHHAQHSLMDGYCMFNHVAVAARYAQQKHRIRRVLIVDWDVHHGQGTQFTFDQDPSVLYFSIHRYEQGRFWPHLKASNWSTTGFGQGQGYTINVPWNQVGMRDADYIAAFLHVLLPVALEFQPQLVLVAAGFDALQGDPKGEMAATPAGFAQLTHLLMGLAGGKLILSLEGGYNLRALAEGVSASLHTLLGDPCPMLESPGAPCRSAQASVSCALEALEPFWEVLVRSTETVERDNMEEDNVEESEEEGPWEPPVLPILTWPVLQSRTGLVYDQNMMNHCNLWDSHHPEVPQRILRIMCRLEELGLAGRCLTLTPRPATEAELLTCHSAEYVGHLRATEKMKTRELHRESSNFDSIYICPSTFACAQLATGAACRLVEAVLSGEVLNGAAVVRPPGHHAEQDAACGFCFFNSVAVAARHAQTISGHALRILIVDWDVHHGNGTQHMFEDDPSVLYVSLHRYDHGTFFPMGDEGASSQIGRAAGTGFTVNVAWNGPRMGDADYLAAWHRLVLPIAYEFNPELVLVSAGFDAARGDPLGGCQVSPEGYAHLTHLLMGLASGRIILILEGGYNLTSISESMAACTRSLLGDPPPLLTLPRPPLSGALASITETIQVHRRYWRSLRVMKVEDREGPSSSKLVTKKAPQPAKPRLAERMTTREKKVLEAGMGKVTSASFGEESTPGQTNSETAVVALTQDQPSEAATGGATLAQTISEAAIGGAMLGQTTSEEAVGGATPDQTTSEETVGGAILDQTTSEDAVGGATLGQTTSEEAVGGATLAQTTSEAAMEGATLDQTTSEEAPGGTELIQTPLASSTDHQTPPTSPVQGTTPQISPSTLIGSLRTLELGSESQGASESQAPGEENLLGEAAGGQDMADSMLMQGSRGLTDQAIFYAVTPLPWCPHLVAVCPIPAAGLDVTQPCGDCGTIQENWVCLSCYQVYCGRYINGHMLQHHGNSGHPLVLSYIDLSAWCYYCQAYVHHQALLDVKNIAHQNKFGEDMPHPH
Method in brief: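 HDAC6 captured on an anti-HDAC6 antibody-coated plate (2 μg/mL, pH 9.4 carbonate buffer, milk-blocked). HeLa-S3 lysate loaded at 1 mg/mL, 1 h at 4 °C, then washed. 15 min RT preincubation with inhibitor in DMSO; HDAC-Glo reagent added, luminescence read at 30-40 min. Concentrations are final. Background = no-antibody well; values are % activity versus DMSO control.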

[3] = target: T2, Protein deacetylase HDAC6 (Homo sapiens); assay: Inhibition of HDAC6 in human U937 cells assessed as increase in acetyl-alpha-tubulin levels after 18 hrs by Western blot method; format: cell-based
Method in brief: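 U937 cells (10^6/well in RPMI-1640 with 10% FCS) treated 18 h at 37 °C, 5% CO2 with inhibitor or DMSO (1% final). Lysates separated on 16% SDS-PAGE and blotted to PVDF. Probed with anti-acetyl-α-tubulin(Lys40) and anti-acetyl-H3(Lys9), GAPDH as load control; ECL detection. Blots representative of three trials.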

[4] = target: Histone deacetylase 2 (Homo sapiens) (UniProt Q92769); assay: Inhibition of HDAC2 in human HeLa-S3 cell lysates assessed as remaining activity at 2 x 10^-6 M preincubated for 15 mins followed by HDAC-Glo substrate addition measured after 30 to 40 mins by fluorimetric method relative to control
Chain of Histone deacetylase 2 (Homo sapiens) (Q92769 whole entry, canonical isoform): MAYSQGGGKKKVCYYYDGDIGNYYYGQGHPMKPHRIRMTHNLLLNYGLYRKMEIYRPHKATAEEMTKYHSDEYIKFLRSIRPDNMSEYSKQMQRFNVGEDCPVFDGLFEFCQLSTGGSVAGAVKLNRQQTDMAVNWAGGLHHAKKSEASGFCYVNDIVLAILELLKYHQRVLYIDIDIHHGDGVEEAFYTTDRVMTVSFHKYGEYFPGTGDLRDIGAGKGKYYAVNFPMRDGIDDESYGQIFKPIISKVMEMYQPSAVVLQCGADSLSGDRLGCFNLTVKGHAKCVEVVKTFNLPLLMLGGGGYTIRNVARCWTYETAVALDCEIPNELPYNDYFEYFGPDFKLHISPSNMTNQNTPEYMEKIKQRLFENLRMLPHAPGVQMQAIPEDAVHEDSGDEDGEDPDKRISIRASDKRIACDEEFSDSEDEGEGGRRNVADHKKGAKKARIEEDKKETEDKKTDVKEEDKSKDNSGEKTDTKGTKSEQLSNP
Method in brief: (§1)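 Same antibody-capture format as the other class I isoforms. HeLa-S3 lysate added at 100 μg/mL for HDAC1 and HDAC2, 1 h at 4 °C, then washed. Inhibitor in DMSO preincubated 15 min at RT; HDAC-Glo reagent added and luminescence read after 30-40 min. Concentrations are final. Signal corrected against a well without antibody; activity expressed as % of DMSO control.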

[5] = target: Histone deacetylase 2 (Homo sapiens) (UniProt Q92769); assay: Inhibition of HDAC2 in human HeLa-S3 cell lysates assessed as remaining activity at […] preincubated for 15 mins followed by HDAC-Glo substrate addition measured after 30 to 40 mins by […] relative to control
[6] = target: T2, Protein deacetylase HDAC6 (Homo sapiens); assay: Inhibition of HDAC6 in human HeLa-S3 cell lysates assessed as remaining activity at […] preincubated for 15 mins followed by HDAC-Glo substrate addition measured after 30 to 40 mins by […] relative to control
[7] = target: Histone deacetylase 2 (Homo sapiens) (UniProt Q92769); assay: Inhibition of HDAC2 in human HeLa-S3 cell lysates assessed as remaining activity at 1.6 x 10^-5 M preincubated for 15 mins followed by HDAC-Glo substrate addition measured after 30 to 40 mins by […] relative to control; method in brief: as §1
[8] = target: Histone deacetylase 2 (Homo sapiens) (UniProt Q92769); assay: Inhibition of HDAC2 in human HeLa-S3 cell lysates assessed as remaining activity at 1.25 uM preincubated for 15 mins followed by HDAC-Glo substrate addition measured after 30 to 40 mins by […] relative to control; method in brief: as §1

- Activity [1]: 19%
- Activity [2]: 16%
Compound: O=C(CC[C@H](CCCC(=O)Nc1ccccc1)Cc1ccccc1)NO

- inhibition [3]: Dose-dependent effect
Compound: O=C(CCC(CCCC(=O)Nc1ccccc1)Cc1ccccc1)NO (racemic)

- Activity [4]: 69%
- Activity [5]: 87%
- Activity [6]: 18%
- Activity [7]: 23%
Compound: CCC(CCCC(=O)Nc1ccccc1)CCC(=O)NO (stereo not drawn)

- Activity [8]: 101%
Compound: CCCCCCC(CCCC(=O)Nc1ccccc1)CCC(=O)NO (stereo not drawn)
